Screens: PubChem, Broad Institute
This is one part of a sample in which hits are shown more often than they occur.
IDH1 R132H inh – inhibitors of IDH1 R132H reductase, primary screen, biochemical, plate reader, single point; diaphorase/resazurin fluorescence, 60 min; inhibition, % at 10 µM; 70,000 compounds, 0.18% hits; AID 624101, 2012; in the data active = inhibition above about 34%; inconclusive = no clear call, values can overlap the other calls; inactive = below about 11%;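 also: 0% = DMSO and 100% = no enzyme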
Target sequence (O75874 whole entry R132H): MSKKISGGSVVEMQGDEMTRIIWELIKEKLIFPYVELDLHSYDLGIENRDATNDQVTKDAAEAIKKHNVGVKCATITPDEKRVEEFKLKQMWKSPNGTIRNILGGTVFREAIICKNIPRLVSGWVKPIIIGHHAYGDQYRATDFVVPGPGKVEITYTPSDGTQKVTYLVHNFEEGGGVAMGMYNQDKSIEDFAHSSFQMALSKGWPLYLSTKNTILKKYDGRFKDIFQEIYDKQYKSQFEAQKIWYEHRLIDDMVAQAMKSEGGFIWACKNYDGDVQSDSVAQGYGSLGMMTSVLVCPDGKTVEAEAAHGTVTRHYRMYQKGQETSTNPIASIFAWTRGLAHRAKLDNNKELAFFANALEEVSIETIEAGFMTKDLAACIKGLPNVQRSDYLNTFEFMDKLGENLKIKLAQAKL
T cruzi growth-1 – T. cruzi intracellular proliferation inhibitors, primary screen, cell-based, beta-gal Tulahuen parasites, NIH3T3 host, luminescence | T. cruzi beta-gal in NIH3T3, GalScreen luminescence, 90 h | inhibition, % at 8.34 µM | 77,000 compounds, 5.9% hits;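 active = mean inhibition above about 93%, with at least 55% of replicates each passing it, limit read from the data, passing the limit was not always enough; inconclusive = only one of those two conditions holds; inactive = neither condition holds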
KDM4C inh – inhibitors of GASC-1 (KDM4C) histone demethylase, primary screen, biochemical, single concentration HTS | AID 720574, 2013 | 96,000 compounds, 0.15% hits | Lysine-specific demethylase 4C (Homo sapiens), Q9H3R0 | GST-KDM4C 2-372, H3K9me3 peptide, LANCE TR-FRET | inhibition, % at 12.5 µM;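 active = mean replicate inhibition above about 25%, with at least 55% of replicates also reaching it, limit read from the data, passing the limit was not always enough; inconclusive = only one of those two conditions met; inactive = neither condition met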
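material = GST-tagged GASC-1 (JMJD2C) catalytic fragment, aa 2-372 | amount = enzyme final amount 10 nM | medium = HEPES buffer, pH 7.5, plus ascorbate | also added = H3K9me3 peptide substrate, Fe(II), 2-oxoglutarate | dosing = single dose | times = 30 min demethylation and 1 h detection at room temperature | detection = LANCE TR-FRET | read-out basis = Fall in 671/618 emission ratio as inhibition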
T cruzi growth-2 – T. cruzi intracellular proliferation inhibitors, confirmation, cell-based, NIH3T3 host, beta-gal parasite, luminescence, cherry-pick. shares compounds with T cruzi growth-1. T. cruzi beta-gal in NIH3T3, GalScreen luminescence, 90 h. inhibition, % at 8.35 µM. 5,600 compounds, 72% hits. AID 651739, 2012;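 active = mean replicate inhibition above about 95% and at least 55% of replicates individually reaching it, limit read from the data; inconclusive = only one of the two criteria is met; inactive = neither criterion is met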
T cruzi growth-3 – inhibitors of intracellular T. cruzi replication, confirmation, NIH3T3 host cells, beta-gal parasites, cherry-pick, set 2; shares compounds with T cruzi growth-1; T. cruzi beta-gal in NIH3T3, GalScreen luminescence, 90 h; inhibition, % at 2.09 µM; 5,600 compounds, 21% hits; AID 651740, 2012;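 active = mean inhibition above about 95%, with at least 55% of replicates also reaching it, limit read from the data; inconclusive = meets just one of the two conditions; inactive = meets neither condition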;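 also: plate controls were neutral control median for no effect and positive control median for full effect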
3T3 cytotox – cytotoxicity in mouse NIH/3T3 fibroblasts, confirmation, cytotoxicity control for T. cruzi proliferation inhibitor project, cell-based, cherry-pick, single point; 5,600 compounds, 14% hits; cytotoxicity (signal decrease), % at 8.35 µM; shares compounds with T cruzi growth-1; NIH/3T3 viability, CellTiter-Glo ATP luminescence, 90 h;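 active = mean signal decrease across replicates above about 35% based on untreated-well scatter, with enough replicates individually passing, limit read from the data; inconclusive = no rule stated though some were filed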;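 also: 0% = median of neutral control wells and 100% = median of positive control wells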
NIH3T3 tox 2 – NIH/3T3 fibroblast cytotoxicity, confirmation, cytotoxicity control, cell-based, cherry-pick, single point, set 2 | inhibition, % at 24.9 µM | NIH/3T3 viability, CellTiter-Glo ATP luminescence, 90 h | 5,600 compounds, 56% hits | AID 651744, 2012 | shares compounds with T cruzi growth-1;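 active = mean loss of cell viability signal at or above a set limit, and enough replicates individually reaching it; inconclusive = meets only the mean limit or only the replicate share; inactive = meets neither condition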;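 also: 0% = median of neutral control wells and 100% = median of positive control wells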
The depositor's hits bear a star; ? = inconclusive; / = not tested or not shown.

SMILES	IDH1 R132H inh	T cruzi growth-1	KDM4C inh	T cruzi growth-2	T cruzi growth-3	3T3 cytotox	NIH3T3 tox 2
COc1ccc(S(=O)(=O)N2CCCCN3[C@H](CO)[C@@H](c4ccc(C#CC5CC5)cc4)[C@@H]3C2)cc1	/	117.0*	-0.3	108.6*	87.6	18.7	55.3*
C[C@@H]1CCCCO[C@H](CN(C)C(=O)Nc2ccc(F)cc2)[C@H](C)CN([C@@H](C)CO)C(=O)c2cc(NC(=O)Nc3cccc4ccccc34)ccc2O1	/	102.4*	-1.6	110.2*	81.0	-20.1	-4.7
O=C(C[C@@H]1C=C[C@H](NC(=O)Cc2ccccn2)[C@H](CO)O1)NCCc1ccncc1	0.5	1.8	0.5	/	/	/	/
COCC#Cc1ccc2c(c1)O[C@H](CN(C)Cc1ccc(F)cc1)[C@@H](C)CN([C@H](C)CO)S2(=O)=O	0.6	84.5	0.5	/	/	/	/
COc1ccc(NC(=O)Nc2ccc3c(c2)C(=O)N([C@H](C)CO)C[C@H](C)[C@H](CN(C)C(=O)Nc2ccc4c(c2)OCO4)O3)cc1	0.2	3.7	1.1	/	/	/	/
C[C@H]1CCCCO[C@@H](CN(C)C(=O)Nc2ccccc2)[C@@H](C)CN([C@@H](C)CO)C(=O)c2cc(NC(=O)Nc3ccccc3)ccc2O1	0.2	?	-0.5	110.4*	10.1	-6.4	18.4
C[C@@H]1CN([C@H](C)CO)S(=O)(=O)c2ccc(C#Cc3ccccc3)cc2O[C@H]1CN(C)C(=O)Nc1ccccc1	/	122.1*	-7.0	109.0*	85.5	37.1*	49.8*
C[C@@H]1CCCCO[C@H](CN(C)CC2CCCCC2)[C@H](C)CN([C@@H](C)CO)C(=O)c2cc(NC(=O)c3ccccc3)ccc2O1	/	114.7	0.3	/	/	/	/
CC(=O)N(C)C[C@H]1Oc2cc(-c3ccc(F)cc3)ccc2S(=O)(=O)N([C@@H](C)CO)C[C@@H]1C	-1.2	8.3	-1.4	/	/	/	/
C[C@H](CO)N1C[C@H](C)[C@H](CN(C)C(=O)C2CCCCC2)Oc2cc(Br)ccc2S1(=O)=O	-0.7	29.5	-2.1	/	/	/	/
CC(NS(=O)(=O)c1ccc(F)cc1)C(=O)Nc1ccccc1Sc1ccccc1 (centres undefined)	-0.4	/	/	/	/	/	/
C[C@@H]1CN([C@H](C)CO)C(=O)Cc2cc(NC(=O)Nc3ccc4c(c3)OCO4)ccc2O[C@@H]1CN(C)Cc1ccncc1	/	/	-1.6	/	/	/	/
CN(C)C(=O)C[C@H]1C[C@@H]2c3cc(NC(=O)Nc4ccc(C(F)(F)F)cc4)ccc3O[C@@H]2[C@H](CO)O1	-0.2	-52.1	1.9	/	/	/	/
NS(=O)(=O)c1cc(C(=O)O)cc(N2CCCC2)c1Oc1ccccc1	-0.4	/	/	/	/	/	/
Cc1ccc(S(=O)(=O)N(C)C[C@@H]2OCCCC[C@H](C)Oc3ccc(NC(=O)Nc4ccc5c(c4)OCO5)cc3C(=O)N([C@H](C)CO)C[C@@H]2C)cc1	0.4	118.8*	1.3	111.0*	105.2*	-0.1	23.5
N#Cc1cccc(-c2ccc([C@H]3[C@H](CO)N4CCCCN(C(=O)Nc5ccccc5)C[C@@H]34)cc2)c1	/	98.9*	-0.7	110.0*	63.7	45.6*	106.4*
CCC(=O)N1CC(=O)N2[C@H](C1)[C@@H](c1ccc(C#CC(C)C)cc1)[C@@H]2CO	/	/	0.1	/	/	/	/
C[C@@H]1CCCCO[C@@H](CN(C)Cc2ccc3c(c2)OCO3)[C@@H](C)CN([C@@H](C)CO)C(=O)c2cc(NS(=O)(=O)c3ccc(Cl)cc3)ccc2O1	1.6	93.4	-1.3	/	/	/	/
C[C@H](O)C#Cc1ccc2c(c1)O[C@H](CN(C)C(=O)c1ccncc1)[C@@H](C)CN([C@H](C)CO)S2(=O)=O	3.8	36.7	-1.1	/	/	/	/
C[C@@H]1CN([C@@H](C)CO)C(=O)c2cccc(N(C)C)c2O[C@H]1CN(C)Cc1ccc(C(F)(F)F)cc1	-0.5	42.6	0.7	/	/	/	/
C[C@@H]1CN([C@@H](C)CO)S(=O)(=O)c2ccc(-c3ccc(F)cc3)cc2O[C@H]1CN(C)C(=O)Nc1ccc(F)cc1	0.0	?	-0.4	93.1	6.7	23.9	55.7*
